Measurements taken from ChEMBL document CHEMBL5058577, “EUbOPEN Chemogenomics Library 2 (Multiplex)” (2022).

Test system: Fibroblast
Assay: Multiplex assay against human fibroblast
Assay type: toxicity, cell-based
Procedure, shortened: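 Live cells carried four stains from seeding: Hoechst33342, BioTracker Green Microtubule Cytoskeleton Dye, MitoTracker Red and Annexin V Alexa Fluor 680. They were imaged on a CQ1 microscope at 37°C and 5% CO2 after compound addition. Using CellPathfinder machine-learning gating, cells were split into Hoechst high-intensity objects or normal cells, normal cells into healthy, pyknosed or fragmented nuclei, and pyknosed cells into mitotic or apoptotic; tubulin, mitochondrial-mass and membrane-permeability phenotypes are per cents of healthy-nucleus cells.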

[1] = 12 h, 1 µM, compound concentration 1 uM, replicate 1
[2] = 12 h, 1 µM, compound concentration 1 uM, replicate 2
[3] = 12 h, 10 µM, compound concentration 10 uM, replicate 1
[4] = 12 h, 10 µM, compound concentration 10 uM, replicate 2
[5] = 24 h, 1 µM, compound concentration 1 uM, replicate 1
[6] = 24 h, 1 µM, compound concentration 1 uM, replicate 2
[7] = 24 h, 10 µM, compound concentration 10 uM, replicate 1
[8] = 24 h, 10 µM, compound concentration 10 uM, replicate 2
[9] = 48 h, 1 µM, compound concentration 1 uM, replicate 1
[10] = 48 h, 1 µM, compound concentration 1 uM, replicate 2
[11] = 48 h, 10 µM, compound concentration 10 uM, replicate 1
[12] = 48 h, 10 µM, compound concentration 10 uM, replicate 2

CC(=O)Nc1cccc2c1c(Sc1ccc(Cl)cc1)c(C)n2CC(=O)O [AZD1981]
Population Apoptotic (%) [1]: 27% | Population Fragmented Nuclei (%) [1]: 18% | Population Healthy Nuclei (%) [1]: 61% | Population Hoechst High Intensity Objects (%) [1]: 1% | Population Membrane Permeable-Phenotype (%) [1]: 2% | Population Mitochondria Different-Phenotype (%) [1]: 9% | Population Mitotic Cells (%) [1]: 72% | Population Normal (%) [1]: 98% | Population Pyknosed Nuclei (%) [1]: 19% | Population Tubulin-Different-Phenotype (%) [1]: 33% | Total Cell Count [1]: 173 | Population Apoptotic (%) [2]: 37% | Population Fragmented Nuclei (%) [2]: 31% | Population Healthy Nuclei (%) [2]: 47% | Population Hoechst High Intensity Objects (%) [2]: 3% | Population Membrane Permeable-Phenotype (%) [2]: 14% | Population Mitochondria Different-Phenotype (%) [2]: 7% | Population Mitotic Cells (%) [2]: 62% | Population Normal (%) [2]: 96% | Population Pyknosed Nuclei (%) [2]: 21% | Population Tubulin-Different-Phenotype (%) [2]: 55% | Total Cell Count [2]: 118 | Population Apoptotic (%) [3]: 40% | Population Fragmented Nuclei (%) [3]: 16% | Population Healthy Nuclei (%) [3]: 64% | Population Hoechst High Intensity Objects (%) [3]: 3% | Population Membrane Permeable-Phenotype (%) [3]: 2% | Population Mitochondria Different-Phenotype (%) [3]: 3% | Population Mitotic Cells (%) [3]: 60% | Population Normal (%) [3]: 96% | Population Pyknosed Nuclei (%) [3]: 19% | Population Tubulin-Different-Phenotype (%) [3]: 24% | Total Cell Count [3]: 133 | Population Apoptotic (%) [4]: 33% | Population Fragmented Nuclei (%) [4]: 35% | Population Healthy Nuclei (%) [4]: 42% | Population Hoechst High Intensity Objects (%) [4]: 4% | Population Membrane Permeable-Phenotype (%) [4]: 8% | Population Mitochondria Different-Phenotype (%) [4]: 0% | Population Mitotic Cells (%) [4]: 66% | Population Normal (%) [4]: 95% | Population Pyknosed Nuclei (%) [4]: 22% | Population Tubulin-Different-Phenotype (%) [4]: 35% | Total Cell Count [4]: 112 | Population Apoptotic (%) [5]: 53% | Population Fragmented Nuclei (%) [5]: 19% | Population Healthy Nuclei (%) [5]: 63% | Population Hoechst High Intensity Objects (%) [5]: 6% | Population Membrane Permeable-Phenotype (%) [5]: 2% | Population Mitochondria Different-Phenotype (%) [5]: 2% | Population Mitotic Cells (%) [5]: 46% | Population Normal (%) [5]: 93% | Population Pyknosed Nuclei (%) [5]: 16% | Population Tubulin-Different-Phenotype (%) [5]: 28% | Total Cell Count [5]: 168 | Population Apoptotic (%) [6]: 36% | Population Fragmented Nuclei (%) [6]: 30% | Population Healthy Nuclei (%) [6]: 53% | Population Hoechst High Intensity Objects (%) [6]: 3% | Population Membrane Permeable-Phenotype (%) [6]: 7% | Population Mitochondria Different-Phenotype (%) [6]: 7% | Population Mitotic Cells (%) [6]: 63% | Population Normal (%) [6]: 96% | Population Pyknosed Nuclei (%) [6]: 15% | Population Tubulin-Different-Phenotype (%) [6]: 53% | Total Cell Count [6]: 128 | Population Apoptotic (%) [7]: 41% | Population Fragmented Nuclei (%) [7]: 13% | Population Healthy Nuclei (%) [7]: 68% | Population Hoechst High Intensity Objects (%) [7]: 4% | Population Membrane Permeable-Phenotype (%) [7]: 2% | Population Mitochondria Different-Phenotype (%) [7]: 5% | Population Mitotic Cells (%) [7]: 58% | Population Normal (%) [7]: 95% | Population Pyknosed Nuclei (%) [7]: 18% | Population Tubulin-Different-Phenotype (%) [7]: 17% | Total Cell Count [7]: 135 | Population Apoptotic (%) [8]: 55% | Population Fragmented Nuclei (%) [8]: 36% | Population Healthy Nuclei (%) [8]: 43% | Population Hoechst High Intensity Objects (%) [8]: 6% | Population Membrane Permeable-Phenotype (%) [8]: 14% | Population Mitochondria Different-Phenotype (%) [8]: 0% | Population Mitotic Cells (%) [8]: 45% | Population Normal (%) [8]: 93% | Population Pyknosed Nuclei (%) [8]: 20% | Population Tubulin-Different-Phenotype (%) [8]: 40% | Total Cell Count [8]: 104 | Population Apoptotic (%) [9]: 54% | Population Fragmented Nuclei (%) [9]: 23% | Population Healthy Nuclei (%) [9]: 61% | Population Hoechst High Intensity Objects (%) [9]: 6% | Population Membrane Permeable-Phenotype (%) [9]: 1% | Population Mitochondria Different-Phenotype (%) [9]: 6% | Population Mitotic Cells (%) [9]: 45% | Population Normal (%) [9]: 93% | Population Pyknosed Nuclei (%) [9]: 15% | Population Tubulin-Different-Phenotype (%) [9]: 33% | Total Cell Count [9]: 171 | Population Apoptotic (%) [10]: 57% | Population Fragmented Nuclei (%) [10]: 34% | Population Healthy Nuclei (%) [10]: 54% | Population Hoechst High Intensity Objects (%) [10]: 3% | Population Membrane Permeable-Phenotype (%) [10]: 8% | Population Mitochondria Different-Phenotype (%) [10]: 2% | Population Mitotic Cells (%) [10]: 42% | Population Normal (%) [10]: 96% | Population Pyknosed Nuclei (%) [10]: 11% | Population Tubulin-Different-Phenotype (%) [10]: 52% | Total Cell Count [10]: 129 | Population Apoptotic (%) [11]: 64% | Population Fragmented Nuclei (%) [11]: 21% | Population Healthy Nuclei (%) [11]: 64% | Population Hoechst High Intensity Objects (%) [11]: 4% | Population Membrane Permeable-Phenotype (%) [11]: 0% | Population Mitochondria Different-Phenotype (%) [11]: 2% | Population Mitotic Cells (%) [11]: 35% | Population Normal (%) [11]: 95% | Population Pyknosed Nuclei (%) [11]: 13% | Population Tubulin-Different-Phenotype (%) [11]: 25% | Total Cell Count [11]: 134 | Population Apoptotic (%) [12]: 40% | Population Fragmented Nuclei (%) [12]: 43% | Population Healthy Nuclei (%) [12]: 42% | Population Membrane Permeable-Phenotype (%) [12]: 11% | Population Mitochondria Different-Phenotype (%) [12]: 0% | Population Mitotic Cells (%) [12]: 60% | Population Pyknosed Nuclei (%) [12]: 15% | Population Tubulin-Different-Phenotype (%) [12]: 54% | Total Cell Count [12]: 105
